In PubChem BioAssay:
A number with no mark means an inactive call. Inconclusive results are not listed. Active and inactive are the calls of the source.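 The calls were made as follows, unless noted: active = growth inhibition above 25% in both replicates, a cutoff set 3 SD above the mean; inconclusive = above 25% in only one replicate; inactive = the rest.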

Key:
[1] = OD615 S. cerevisiae growth inhibition, permissive medium, pilot counter-assay, permissive growth control for S. cerevisiae lifespan shortening project (AID 705); conditions: OD615, 24 h, at 10 µM, stronger effect = higher value
Summary of the method: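 Material: engineered DeaD yeast; compound dosing: one dose 10 µM, DMSO 0.25% final; measure: yeast growth inhibition indicated by reduced 24 h OD615; detection: OD615 turbidity read; incubation: cells pre-grown 4 h, then 24 h compound exposure, 30 °C humidified; medium: permissive synthetic complete medium with raffinose and galactose carbon sources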

[2] = Restrictive medium S. cerevisiae growth inhibition, OD615, pilot screen of yeast lifespan reduction project, restrictive growth control (AID 706;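 active = growth inhibition above a set limit, 3 SD over mean compound inhibition, in both replicates, cut at about 43% in these data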;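 also: modified DeaD lifespan yeast strain shifted to restrictive glucose medium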); conditions: OD615, 48 h, at 10 µM, stronger effect = higher value
Summary of the method: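 material = engineered S. cerevisiae DeaD strain | medium = glucose-based CSMM-D restrictive medium | times = 4 h pre-incubation, 48 h exposure at 30 °C | technique = OD615 absorbance reading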

[3] = viability gain of MRP-1-high H69AR cells under doxorubicin, pilot screen, MRP-1 activator project, CellTiter-Glo, duplicate (AID 807;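 active = viability increase at or above a cutoff of the median across tested compounds plus 3 SD, cut at about 8.5% in these data, passing the limit was not always enough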;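 also: compound pretreatment 18-22 h then 72 h combined with doxorubicin; 0% = doxorubicin alone and 100% = vehicle without doxorubicin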); conditions: H69AR viability with doxorubicin, CellTiter-Glo luminescence; at 10 µM; stronger effect = higher value
[4] = growth suppression of beta-catenin knockout HCT116, pilot screen, human colon tumor cells (AID 823;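 active = cell viability at or below a set limit in both duplicate runs, the limit being the all-compound median minus 4 SD, cut at about 23% in these data, passing the limit was not always enough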;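 also: 0% = wells killed by 20 µM Hyamine and 100% = untreated DMSO cell wells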); conditions: CellTiter-Glo, 60 h, at 10 µM, stronger effect = lower value
[5] = growth suppression of PTEN-deleted HCT116, pilot screen, cell-based, HCT116 clonal line, CellTiter-Glo (AID 824;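 active = viability at or below 27.92% in each of two runs, the all-compound median minus 4 SD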;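 also: 0% = 20 µM Hyamine control and 100% = vehicle cell control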); conditions: 60 h, at 10 µM, stronger effect = lower value
[6] = inhibitors of the yeast RAM network, pilot screen, dse1pr::URA3 reporter, 5-FOA selection (AID 869;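 active = inhibition over a set limit, the all-compound mean plus 3 SD, in both replicate runs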;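 also: 0% = DMSO wells with no growth and 100% = 10 µM 1-NA-PP1 with full growth; RAM network block rescues cells from 5-FOA so hits raise OD615 growth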); conditions: S. cerevisiae dse1pr::URA3 5-FOA growth, OD615, 2 d; at 10 µM; stronger effect = higher value; strain carries analog-sensitive mutant Cbk1 kinase

COc1ccccc1-n1c(CNC(=O)c2ccccc2)nnc1SCC(=O)Nc1nnc(C)s1
growth inhibition [1]: 3.6% | growth inhibition [2]: 0.83% | viability increase [3]: -0.83% | viability [4]: 103% | viability [5]: 102% | inhibition [6]: 1.05%

Cc1ccccc1S(=O)(=O)Cc1ccc(C(=O)N2CC(C)CC(C)C2)o1 (stereo unspecified)
growth inhibition [1]: -18.1% | growth inhibition [2]: -32% | viability increase [3]: -0.61% | viability [4]: 103% | viability [5]: 90.2% | inhibition [6]: -0.465%

O=C(Cn1cc2c(n1)CCCCC2)NCCCN1CCOCC1
growth inhibition [1]: -9.29% | growth inhibition [2]: -6.7% | viability increase [3]: 0.92% | viability [4]: 112% | viability [5]: 99.8% | inhibition [6]: 2.08%

Brc1ccc(-c2nnc3ccc(N4CCN(c5ccccc5)CC4)nn23)cc1
growth inhibition [1]: 7.94% | growth inhibition [2]: -10.7% | viability increase [3]: -5.11% | viability [4]: 82.8% | viability [5]: 75.5% | inhibition [6]: 2.52%

O=C(c1cnn2ccccc12)N1CCCc2ccccc21
growth inhibition [1]: -3.54% | growth inhibition [2]: -1.29% | viability increase [3]: -1.74% | viability [4]: 97.1% | viability [5]: 91.9% | inhibition [6]: 2.38%

COc1ccc(OC)c(NC(=O)C2CCC(CNc3c(N4CCC(C)CC4)c(=O)c3=O)CC2)c1 (stereo unspecified)
growth inhibition [1]: -5.59% | growth inhibition [2]: -11.5% | viability increase [3]: -4.93% | viability [4]: 70.8% | viability [5]: 70.1% | inhibition [6]: 0.96%

N#CCCN1CCN(C(=S)c2ccc(-c3cccc(Cl)c3)o2)CC1
growth inhibition [1]: -12.9% | growth inhibition [2]: 22.7% | viability increase [3]: -0.32% | viability [4]: 76.9% | viability [5]: 83% | inhibition [6]: 1.51%

CCCCn1c(Oc2ccc(C(=O)OC)cc2)nc2c1c(=O)n(C)c(=O)n2C
growth inhibition [1]: -10.3% | growth inhibition [2]: -3.88% | viability increase [3]: -2.52% | viability [4]: 84.1% | viability [5]: 84.1% | inhibition [6]: 0.085%

COc1ccc(OC)c2c1sc(=NC(=O)c1ccco1)n2C
growth inhibition [1]: -3.52% | growth inhibition [2]: 4.96% | viability increase [3]: -5.98% | viability [4]: 71.2% | viability [5]: 67.7% | inhibition [6]: 2.21%

CCOc1ccc(NC(=O)C2CSC(c3ccncc3)=N2)cc1 (stereo unspecified)
growth inhibition [1]: -3.44% | growth inhibition [2]: 29.4% | viability increase [3]: -0.05% | viability [4]: 98.3% | viability [5]: 103% | inhibition [6]: 0.675%

CCC(Sc1nc2c(cnn2-c2ccccc2)c(=O)[nH]1)C(=O)OC (stereo unspecified)
growth inhibition [1]: -17.3% | growth inhibition [2]: -17.4% | viability increase [3]: -1.58% | viability [4]: 91.8% | viability [5]: 91.5% | inhibition [6]: 0.65%

Cc1c(C(=O)NCc2cccs2)oc2ccc(S(=O)(=O)N3CCOCC3)cc12
growth inhibition [1]: -0.625% | growth inhibition [2]: -4.37% | viability increase [3]: -4.32% | viability [4]: 79.6% | inhibition [6]: 0.46%

Cc1cccc(-c2noc(CN(C(=O)c3c(-c4ccccc4Cl)noc3C)C(C)C)n2)c1
growth inhibition [1]: -13.9% | growth inhibition [2]: -13% | viability increase [3]: -3.28% | viability [4]: 44.3% | viability [5]: 49.4% | inhibition [6]: 0.585%

COc1cc(C2CC(=O)c3c([nH]c(C(=O)OCCOC(C)C)c3C)C2)cc(OC)c1OC (stereo unspecified)
growth inhibition [1]: -15.2% | growth inhibition [2]: -28.2% | viability increase [3]: -2.78% | viability [5]: 42.7% | inhibition [6]: 1.85%

CCCCN(C)CCCNC(=O)Cn1c(=O)sc2ccccc21
growth inhibition [1]: -8.58% | growth inhibition [2]: -10.9% | viability increase [3]: -3.13% | viability [5]: 97.5% | inhibition [6]: 1.33%

Cc1ccc(-c2nc3cnccn3c2Nc2ccc3c(c2)OCCO3)o1
growth inhibition [1]: -11.4% | growth inhibition [2]: -5.81% | viability increase [3]: -5.2% | viability [4]: 92.4% | inhibition [6]: 1.19%

Cc1c(/C=N/n2cnnc2)c2ccccc2n1CCOc1ccc(Cl)cc1
growth inhibition [1]: 3.74% | growth inhibition [2]: 17.6% | viability increase [3]: -4.25% | viability [5]: 90% | inhibition [6]: 4.12%

CCNC(=O)CCn1nc(-c2ccc(Cl)cc2)c2ccccc2c1=O
growth inhibition [1]: -10.9% | growth inhibition [2]: -10.1% | viability increase [3]: -5.74% | viability [4]: 49.5% | inhibition [6]: 0.575%

C=C(C)Cn1c(SCC(=O)O)nnc1-c1ccc(C(C)(C)C)cc1
growth inhibition [1]: -15.7% | growth inhibition [2]: -4.97% | viability increase [3]: 0.28% | viability [5]: 101% | inhibition [6]: 1%

N#CC1=C2SCN(c3ccccc3)CN2C(=O)CC1c1ccccc1Cl (stereo unspecified)
growth inhibition [1]: 6.17% | viability increase [3]: -5.58% | viability [4]: 97.2% | viability [5]: 82.5% | inhibition [6]: 2.58%

Cc1cccc(N2CCN(C(=O)c3cc4c(=O)n(C)c5ccccc5c4n3C)CC2C)c1 (stereo unspecified)
growth inhibition [1]: -3.86% | growth inhibition [2]: 3.15% | viability increase [3]: -4.81% | inhibition [6]: 1.81%

Cn1cccc1Cc1nnc(SCC(=O)Nc2ccc3c(c2)OCCO3)n1CCc1ccccc1
growth inhibition [1]: 6.56% | growth inhibition [2]: 22.1% | viability increase [3]: -1.87% | viability [4]: 90.2% | viability [5]: 81% | inhibition [6]: 2.25%

COc1ccc(C(=O)/C=C/Nc2cc(C)on2)cc1
growth inhibition [1]: -11.9% | growth inhibition [2]: -11.9% | viability increase [3]: -0.71% | viability [5]: 97%

COc1ccc(-c2cc(CCCC(=O)NCc3ccccn3)no2)cc1
growth inhibition [1]: -5.78% | growth inhibition [2]: 8.54% | viability increase [3]: -1.34% | viability [4]: 98.8% | viability [5]: 97.8% | inhibition [6]: 1.08%

CCCOc1cccc(C(=O)Nc2cccnc2)c1
growth inhibition [1]: -6.8% | growth inhibition [2]: -0.66% | viability increase [3]: 3.16% | viability [4]: 92.6% | viability [5]: 96.2% | inhibition [6]: 0.93%

COc1cc2[nH]c(=O)n(Cc3ccc(C(=O)NCC4CCCO4)cc3)c(=O)c2cc1OC (stereo unspecified)
growth inhibition [1]: -14.9% | growth inhibition [2]: -17.9% | viability increase [3]: -3.55% | viability [4]: 90.2% | inhibition [6]: 3.56%

Cc1noc(/C=C/N(C)C)c1S(=O)(=O)N1CCCC(C(=O)NCc2ccc(F)cc2)C1 (stereo unspecified)
growth inhibition [1]: -4.61% | growth inhibition [2]: -8.86% | viability [4]: 90.1% | viability [5]: 85.8%

N#CCSc1n[nH]c2nc3c(c(=O)n12)C1(CCCC1)Cc1ccccc1-3
growth inhibition [1]: -1.95% | growth inhibition [2]: 28% | viability increase [3]: 4.21% | viability [4]: 102% | inhibition [6]: 2.08%

COC(=O)c1c(-c2ccc(F)cc2)csc1NC(=O)c1ccco1
growth inhibition [1]: -27.6% | growth inhibition [2]: 0.595% | viability increase [3]: 1.29% | viability [4]: 78.5% | inhibition [6]: 1.12%

O=C(Cn1cc2c(n1)CCCC2)NCc1ccccn1
growth inhibition [1]: -2.39% | growth inhibition [2]: 2.25% | viability increase [3]: -0.85% | viability [4]: 104% | viability [5]: 106% | inhibition [6]: 0.72%

CSc1nc(NCCOCCO)c2sc3nc(-c4ccco4)c4c(c3c2n1)CCC4
growth inhibition [1]: -7.22% | growth inhibition [2]: 0.84% | viability increase [3]: -4.7% | viability [4]: 81.3% | inhibition [6]: 1.51%

O=c1c2ccccc2nc(N2CCN(c3ccccc3)CC2)n1Cc1ccccc1
growth inhibition [1]: -18.7% | growth inhibition [2]: -8.96% | viability increase [3]: -6.05% | viability [4]: 66.3% | viability [5]: 72.8% | inhibition [6]: 1.27%

COc1ccc(Nc2nc(N)nc(CN3CCC(Cc4ccccc4)CC3)n2)cc1
growth inhibition [1]: 6.83% | growth inhibition [2]: -0.085% | viability increase [3]: -6.58% | viability [5]: 35.8% | inhibition [6]: 0.1%

N#Cc1c(NC(=O)CCCN2C(=O)c3ccccc3C2=O)oc(-c2ccccc2)c1-c1ccccc1
growth inhibition [1]: -1.81% | growth inhibition [2]: 1.75% | viability increase [3]: 2.13% | viability [4]: 101% | viability [5]: 94.7% | inhibition [6]: -0.33%

C(=C\c1ccccc1)/CN1CCN(c2ncnc3c2oc2ccccc23)CC1
growth inhibition [1]: -2.64% | growth inhibition [2]: -6.73% | viability increase [3]: -3.8% | inhibition [6]: 1.36%

COC(=O)CNc1c(-c2ccccn2)nc2ccc(Br)cn12
growth inhibition [1]: -20.4% | growth inhibition [2]: 10.8% | viability increase [3]: -2.57% | viability [4]: 89.2% | inhibition [6]: 0.175%

COc1ccc(N(CC(=O)NCCSc2ccccn2)S(C)(=O)=O)cc1Cl
growth inhibition [1]: -5.09% | growth inhibition [2]: -6.72% | viability increase [3]: -3.81% | viability [5]: 97.3% | inhibition [6]: 1.44%

C=CCn1c(SCc2cc(=O)n3ccsc3n2)nc2scc(C3CC3)c2c1=O
growth inhibition [1]: -3.27% | growth inhibition [2]: -5.57% | viability increase [3]: -3.7% | viability [5]: 91.8% | inhibition [6]: 2.79%

CCC1(C)Cc2ccccc2-c2nc3n(c(=O)c21)CCCCC3 (stereo unspecified)
growth inhibition [1]: -8.71% | growth inhibition [2]: -14.2% | viability increase [3]: -1.36% | viability [4]: 88.1% | inhibition [6]: 4.02%

CN(Cc1ccccc1)c1oc(COc2ccccc2F)nc1C#N
growth inhibition [1]: -1.62% | growth inhibition [2]: -8.97% | viability increase [3]: 2.94% | viability [4]: 80.2% | viability [5]: 80.9% | inhibition [6]: 1.07%

Cc1cc(NC(=O)c2noc3c2CCc2ccccc2-3)n(-c2ccccc2)n1
growth inhibition [1]: -11.9% | growth inhibition [2]: -2.05% | viability increase [3]: -2.71% | viability [4]: 94.9% | viability [5]: 98.3% | inhibition [6]: 2.88%

CCOC(=O)c1ccc(NC(=O)c2ccc(C)c(S(=O)(=O)N3CCOCC3)c2)cc1
growth inhibition [1]: -7.03% | growth inhibition [2]: -5.64% | viability increase [3]: -3.41% | viability [4]: 12.8% (active) | inhibition [6]: 0.87%

O=C(CCCCn1c(=O)[nH]c2ccsc2c1=O)NCC1CCCO1 (stereo unspecified)
growth inhibition [1]: 2.62% | growth inhibition [2]: -0.86% | viability increase [3]: -3.45% | viability [4]: 97.1% | inhibition [6]: 1.61%
